The full list was thinned out, with hits kept by preference.
INS-1E ATP HTS: preserves ATP levels in cytokine-treated INS-1E cells. INS-1E cytokine-induced death, ATP luminescence, 48 h; normalised: neutral wells 0, positive control 100. protection from cytokine-induced ATP loss, % at 10 µM. 0.1% of 20,000 active. AID 488910;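 active = mean replicate protection from cytokine-induced ATP loss at least 50% and at least 75% of replicates each reaching 50%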
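Material: INS-1E rat cells; Quantity: 8000 cells/well; Buffer or medium: phenol-red-free RPMI with 5% fetal bovine serum; Probe or stimulus: cytokine cocktail of IFN-γ, TNF-α and IL-1β; Compound dosing: single test concentration per compound, delivered by pin transfer; Incubation: 48 h co-treatment, 10 min post-lysis read; Signal: CellTiter-Glo luminescence.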
YB-1 expression: YB-1 expression inhibition; U2OS, qRT-PCR YB-1 vs CDIP delta delta Cp, 16 h; stronger effect = higher value; zero = DMSO, each unit about twofold; delta delta Cp (YB-1 minus CDIP) (test concentration not listed); 0.37% of 30,000 active; AID 434959;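 active = delta delta Cp rounded down to an integer at or above 3, about 3 SD of DMSO wells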;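 note: higher means less YB-1 transcript or more CDIP transcript relative to DMSO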
T cruzi intra: inhibitors of intracellular Trypanosoma cruzi | intracellular Trypanosoma cruzi in host cells, plate reader | activity score (inhibition), % at 5.01 µM | 4.9% of 22,000 active | AID 651903; in the data active = activity score above about 55%;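 note: parasites and compound incubated about four days before reading; 0% = median of neutral control wells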
* hit, by the source's call; . = no result given.

SMILES	INS-1E ATP HTS	YB-1 expression	T cruzi intra
CNC[C@H]1Oc2ccc(NC(=O)Cc3ccccc3)cc2CC(=O)N([C@H](C)CO)C[C@H]1C	5.9	-0.322	-16.2
C[C@@H]1CN([C@@H](C)CO)C(=O)c2cccc(NC(=O)CCCCCC(=O)Nc3ccccc3N)c2O[C@@H]1CN(C)Cc1ccc(C(F)(F)F)cc1	8.9	-0.467	41.3
Cc1oc2cc(OC(C)C)ccc2c(=O)c1-c1ccc2c(c1)OCCO2	.	6.88*	.
C[C@@H]1CN([C@H](C)CO)C(=O)Cc2cc(NC(=O)Nc3ccc(F)cc3)ccc2O[C@H]1CN(C)Cc1ccc(C(F)(F)F)cc1	-65.0	0.319	72.9*
C[C@H](CO)N1C[C@H](C)[C@H](CN(C)Cc2ccc(C(=O)Nc3ccccc3N)cc2)Oc2c(NC(=O)Nc3ccc(F)cc3)cccc2C1=O	-8.2	-0.0281	51.2
C[C@H](CO)N1C[C@H](C)[C@H](CN(C)Cc2ccc(C(F)(F)F)cc2)Oc2ccc(NC(=O)Cc3ccccc3)cc2C1=O	.	0.158	64.1*
CC(C)Oc1ccc2c(=O)cc(-c3ccccc3)oc2c1	.	0.114	.
COc1ccc(S(=O)(=O)N(C)C[C@H]2Oc3ccc(NC(=O)Nc4ccccc4)cc3C(=O)N([C@@H](C)CO)C[C@H]2C)cc1	-11.1	-0.877	0.3
C/C=C/C1=C(Cl)C(=O)[C@@H](O)[C@@]1(O)C(=O)OC	.	-0.221	.
CC(C)NC(=O)Nc1ccc2c(c1)C(=O)N([C@H](C)CO)C[C@@H](C)[C@H](CN(C)S(=O)(=O)c1cn(C)cn1)O2	0.6	-0.471	-9.8
C[C@H]1CN([C@@H](C)CO)C(=O)Cc2cc(NC(=O)c3ccncc3)ccc2O[C@H]1CN(C)CC1CC1	11.8	0.165	-9.4
Cc1noc(C)c1NC(=O)Nc1cccc2c1O[C@@H](CN(C)C(=O)NC1CCCCC1)[C@@H](C)CN([C@H](C)CO)C2=O	2.5	-0.652	4.0
CC(C)(C)OC(=O)N1CCC[C@H]1/C=N/NC(=O)c1ccc(C(=O)NO)cc1	25.6	0.468	4.2
C[C@H](CO)N1C[C@H](C)[C@H](CN(C)Cc2ccc(C(=O)O)cc2)Oc2c(NC(=O)c3ccncc3)cccc2C1=O	7.6	-0.0194	-26.8
C[C@@H]1CN([C@H](C)CO)C(=O)c2cccc(NC(=O)c3ccncc3)c2O[C@@H]1CN(C)Cc1ccc2c(c1)OCO2	-5.8	0.283	-8.1
C[C@H]1CN([C@@H](C)CO)C(=O)c2cc(NC(=O)Nc3ccc(C(F)(F)F)cc3)ccc2O[C@@H]1CN(C)Cc1ccc(Cl)c(Cl)c1	-52.3	0.137	10.9
Cc1sc2nc(C(=O)Oc3ccc(F)cc3)cc(N)c2c1C	.	-0.264	.
C[C@@H]1CN([C@@H](C)CO)C(=O)c2cccc(NC(=O)NC3CCCCC3)c2O[C@H]1CN(C)Cc1ccc(C(F)(F)F)cc1	-6.2	0.0407	84.6*
C[C@H](CO)N1C[C@H](C)[C@H](CN(C)Cc2ccc(C(F)(F)F)cc2)Oc2c(NC(=O)CCCCCC(=O)Nc3ccccc3N)cccc2C1=O	8.9	-0.531	73.4*
C[C@H]1CN([C@@H](C)CO)C(=O)c2cccc(NS(=O)(=O)c3ccc(F)cc3)c2O[C@H]1CN(C)Cc1ccc(C(=O)Nc2ccccc2N)cc1	-17.8	0.199	60.4*
C[C@@H]1CN([C@H](C)CO)C(=O)Cc2cc(NC(=O)Nc3ccc(C(F)(F)F)cc3)ccc2O[C@H]1CN(C)Cc1ccc(C(F)(F)F)cc1	-0.7	-0.238	80.8*
C[C@H]1CN([C@@H](C)CO)C(=O)Cc2cc(NC(=O)Nc3ccccc3)ccc2O[C@@H]1CN(C)CC1CCCCC1	-17.2	0.286	27.2
C[C@H]1CN([C@@H](C)CO)C(=O)c2cc(NC(=O)CCC(F)(F)F)ccc2O[C@@H]1CN(C)C(=O)Nc1cccc2ccccc12	8.5	0.181	-8.9
CCOC(=O)c1cnc2c(OC)cccc2c1NC1CCCCC1	.	-0.0656	.
Cc1noc(C)c1S(=O)(=O)Nc1ccc2c(c1)C(=O)N([C@H](C)CO)C[C@H](C)[C@H](CN(C)Cc1ccc(Oc3ccccc3)cc1)O2	-19.4	-0.0562	2.0
SMILES	INS-1E ATP HTS	YB-1 expression	T cruzi intra
C[C@H]1CN([C@@H](C)CO)C(=O)Cc2cc(NC(=O)CCC(F)(F)F)ccc2O[C@@H]1CN(C)Cc1ccc(C(F)(F)F)cc1	-1.2	-0.333	64.5*
C[C@H]1CN([C@@H](C)CO)C(=O)Cc2cc(NC(=O)Nc3ccc(F)cc3)ccc2O[C@@H]1CN(C)Cc1ccc(C(F)(F)F)cc1	-54.9	-0.157	83.8*
C[C@@H]1CN([C@@H](C)CO)C(=O)Cc2cc(NC(=O)Nc3ccc(C(F)(F)F)cc3)ccc2O[C@@H]1CN(C)Cc1ccc(Cl)c(Cl)c1	-36.6	0.1	56.5*
COCC1OC(OC(C)(C)C2CCC3(C)C(O2)C(O)CC2(C)/C(=C4\CCC(O)C(C)(CCC(O)C(C)(C)O)C4)CCC23)C(NC(C)=O)C(O)C1O (centres undefined)	.	0.241	.
C[C@H]1CN([C@@H](C)CO)C(=O)c2cccc(NC(=O)CCCCCC(=O)Nc3ccccc3N)c2O[C@@H]1CN(C)Cc1ccc(-c2ccccc2)cc1	-13.1	-0.156	66.7*
C[C@H]1CN([C@@H](C)CO)C(=O)Cc2cc(NC(=O)Nc3ccc(C(F)(F)F)cc3)ccc2O[C@@H]1CN(C)Cc1ccc(Cl)c(Cl)c1	-11.7	0.159	-4.5
COc1ccc(S(=O)(=O)Nc2ccc3c(c2)CC(=O)N([C@@H](C)CO)C[C@@H](C)[C@@H](CN(C)C(=O)Nc2ccc(F)cc2)O3)cc1	0.1	-0.0371	-13.0
C[C@@H]1CN([C@H](C)CO)C(=O)c2cc(NC(=O)C3CC3)ccc2O[C@@H]1CN(C)S(=O)(=O)c1cn(C)cn1	6.3	0.399	-20.4
COc1ccc(CN(C)C[C@H]2Oc3ccc(NC(=O)Nc4ccc(C(F)(F)F)cc4)cc3CC(=O)N([C@@H](C)CO)C[C@@H]2C)cc1	-6.7	-0.511	12.1
CC1CC(=O)C2=C(C1)C(Cl)C(O)C1(O)C2C(=O)c2cccc(O)c2C1O (centres undefined)	.	0.841	.
C[C@H](CO)N1C[C@H](C)[C@H](CN(C)C(=O)Nc2ccc(C(F)(F)F)cc2)Oc2ccc(NC(=O)Nc3cccc4ccccc34)cc2CC1=O	-19.5	0.0885	9.1
C[C@H]1CN([C@@H](C)CO)C(=O)c2cccc(NC(=O)C3CC3)c2O[C@H]1CN(C)S(=O)(=O)c1cn(C)cn1	11.0	0.112	-12.6
C[C@H](CO)N1C[C@H](C)[C@H](CN(C)Cc2ccc(C(=O)Nc3ccccc3N)cc2)Oc2c(NS(=O)(=O)c3ccc(Cl)cc3)cccc2C1=O	-6.1	-0.0704	52.8
C[C@H]1CN([C@@H](C)CO)C(=O)c2cccc(NS(=O)(=O)c3ccc(Cl)cc3)c2O[C@H]1CN(C)Cc1ccc(C(=O)Nc2ccccc2N)cc1	7.7	-0.109	60.3*
